Assay results reported in ChEMBL document CHEMBL1132942, “Quinolones: novel probes in antifilarial chemotheraphy” (2000).

Columns and labels:
Acanthocheilonema viteae [1] = experiment: (§1) Tested in vivo for Acanthocheilonema viteae at 200 mg/kg X 5 days(perorally); format: functional; details: route oral
Procedure, shortened: (§2)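 A. viteae transmitted to male M. coucha (6 weeks old) via vector tick Ornithodorus moubata. Test agents given orally at 200 mg/kg daily for five consecutive days. Micro- and macrofilaricidal activity assessed per earlier-described methods.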

Acanthocheilonema viteae [2] = experiment: as §1; format: functional; details: route oral; procedure, shortened: as §2; remark: listed apart in the source
[3] = Tested in vivo for sterilization of female worms; format: functional, Acanthocheilonema viteae; parameters: concentration or dose not given beside the values

SMILES	Reduction (Acanthocheilonema viteae [1])	Reduction (Acanthocheilonema viteae [2])	Reduction [3]
CCCCCCCCNC(=O)c1cnc2c(F)cccc2c1O	37%	47%	25%
O=C(NC1CCCCC1)c1cnc2ccc(F)cc2c1O	50%	31%	36%
CCN(CC)CCCC(C)NC(=O)c1cnc2cc(Cl)c(F)cc2c1O (stereo unspecified)	60%	0%	0%
O=C(NC1CCCCC1)c1cnc2ccccc2c1O	90%	100%	
O=C(NC1CCCCC1)c1cnc2ccc([N+](=O)[O-])cc2c1O	54%	0%	0%
CCCCCCCCNC(=O)c1cnc2c(C)cccc2c1O	17%	0%	0%
CCCCCCCCNC(=O)c1cnc2ccccc2c1O	25%	0%	0%
CCCCCCCCNC(=O)c1cnc2ccc(Cl)cc2c1O	30%	50%	0%
CCN(CC)CCCC(C)NC(=O)c1cnc2ccc([N+](=O)[O-])cc2c1O (stereo unspecified)	54%	0%	0%
O=C(NC1CCCCC1)c1cnc2cc([N+](=O)[O-])ccc2c1O	24%	80%	0%
CCCCCCCCNC(=O)c1cnc2ccc(F)cc2c1O	48%	0%	0%
CCCCCCCCNC(=O)c1cnc2ccc([N+](=O)[O-])cc2c1O	40%	38%	100%
Cc1cccc2c(O)c(C(=O)NC3CCCCC3)cnc12	54%	0%	0%
CCN(CC)C(=O)N1CCN(C)CC1.O=C(O)CC(O)(CC(=O)O)C(=O)O [DIETHYLCARBAMAZINE CITRATE]	90%	0%	0%
